Assay results published in ChEMBL document CHEMBL4190234, “Design, synthesis and anticancer activity of new monastrol analogues bearing 1,3,4-oxadiazole moiety” (Eur J Med Chem, 2017).

Columns and labels:
Assay type in all cases: functional
Malme-3M = assay: Growth inhibition of human MALME-3M cells at 10 uM incubated for 48 hrs by sulforhodamine B assay relative to control; conditions: read-out: GI
Procedure, shortened: (§1)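 Single-dose screen at 10 μM final: cells in RPMI 1640, 5% FBS, 2 mM L-glutamine, plated 5,000–40,000/well, preincubated 24 h at 37°C, 5% CO2; drug 48 h; adherent cells fixed with 10% TCA, suspension cells with 16% TCA; SRB stain, absorbance 515 nm; percentage growth versus untreated control, with time-zero plates.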

SW-620 = assay: Growth inhibition of human SW620 cells at 10 uM incubated for 48 hrs by sulforhodamine B assay relative to control; conditions: SW-620, 48 h, read-out: GI
Procedure, shortened: (§2)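 NCI single-dose screen: cells grown in RPMI 1640 with 5% FBS and 2 mM L-glutamine, plated at 5,000–40,000 cells/well and preincubated 24 h at 37 °C, 5% CO2. Compounds taken from DMSO stock and tested at final 10 µM for 48 h. Cells fixed with TCA, stained with 0.4% SRB, absorbance read at 515 nm. Percentage growth calculated against untreated controls; controls held DMSO at the same dilution.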

NCI-H322M = assay: Growth inhibition of human NCI-H322M cells at 10 uM incubated for 48 hrs by sulforhodamine B assay relative to control; conditions: read-out: GI; procedure, shortened: as §1
SF-539 = assay: Growth inhibition of human SF539 cells at 10 uM incubated for 48 hrs by sulforhodamine B assay relative to control; conditions: SF-539, 48 h, read-out: GI; procedure, shortened: as §2
MDA-MB-468 = assay: Growth inhibition of human MDA-MB-468 cells at 10 uM incubated for 48 hrs by sulforhodamine B assay relative to control; conditions: MDA-MB-468, 48 h, read-out: GI; procedure, shortened: as §1
NCI/ADR-RES = assay: Growth inhibition of human NCI/ADR-RES cells at 10 uM incubated for 48 hrs by sulforhodamine B assay relative to control; conditions: read-out: GI; procedure, shortened: as §1
UACC-257 = assay: Growth inhibition of human UACC257 cells at 10 uM incubated for 48 hrs by sulforhodamine B assay relative to control; conditions: UACC-257, 48 h, read-out: GI; procedure, shortened: as §2
M14 = assay: Growth inhibition of human M14 cells at 10 uM incubated for 48 hrs by sulforhodamine B assay relative to control; conditions: M14, 48 h, read-out: GI; procedure, shortened: as §1
SF-268 = assay: Growth inhibition of human SF268 cells at 10 uM incubated for 48 hrs by sulforhodamine B assay relative to control; conditions: SF-268, 48 h, read-out: GI; procedure, shortened: as §2
A498 = assay: Growth inhibition of human A498 cells at 10 uM incubated for 48 hrs by sulforhodamine B assay relative to control; conditions: A498, 48 h, read-out: GI; procedure, shortened: as §1
SF-295 = assay: Growth inhibition of human SF295 cells at 10 uM incubated for 48 hrs by sulforhodamine B assay relative to control; conditions: SF-295, 48 h, read-out: GI; procedure, shortened: as §2
HCT-116 = assay: Growth inhibition of human HCT116 cells at 10 uM incubated for 48 hrs by sulforhodamine B assay relative to control; conditions: HCT-116, 48 h, read-out: GI; procedure, shortened: as §1
PC-3 = assay: Growth inhibition of human PC3 cells at 10 uM incubated for 48 hrs by sulforhodamine B assay relative to control; conditions: PC-3, 48 h, read-out: GI; procedure, shortened: as §1
MDA-MB-231 = assay: Growth inhibition of human MDA-MB-231 cells at 10 uM incubated for 48 hrs by sulforhodamine B assay relative to control; conditions: MDA-MB-231, 48 h, read-out: GI; procedure, shortened: as §1
NCI-H226 = assay: Growth inhibition of human NCI-H226 cells at 10 uM incubated for 48 hrs by sulforhodamine B assay relative to control; conditions: NCI-H226, 48 h, read-out: GI; procedure, shortened: as §1
ACHN = assay: Growth inhibition of human ACHN cells at 10 uM incubated for 48 hrs by sulforhodamine B assay relative to control; conditions: read-out: GI; procedure, shortened: as §1
SNB-75 = assay: Growth inhibition of human SNB75 cells at 10 uM incubated for 48 hrs by sulforhodamine B assay relative to control; conditions: SNB-75, 48 h, read-out: GI; procedure, shortened: as §2
SN12C = assay: Growth inhibition of human SN12C cells at 10 uM incubated for 48 hrs by sulforhodamine B assay relative to control; conditions: read-out: GI; procedure, shortened: as §2
EKVX = assay: Growth inhibition of human EKVX cells at 10 uM incubated for 48 hrs by sulforhodamine B assay relative to control; conditions: read-out: GI; procedure, shortened: as §1
NCI-H460 = assay: Growth inhibition of human NCI-H460 cells at 10 uM incubated for 48 hrs by sulforhodamine B assay relative to control; conditions: NCI-H460, 48 h, read-out: GI; procedure, shortened: as §1
OVCAR-5 = assay: Growth inhibition of human OVCAR5 cells at 10 uM incubated for 48 hrs by sulforhodamine B assay relative to control; conditions: OVCAR-5, 48 h, read-out: GI; procedure, shortened: as §1
UO-31 = assay: Growth inhibition of human UO31 cells at 10 uM incubated for 48 hrs by sulforhodamine B assay relative to control; conditions: UO-31, 48 h, read-out: GI; procedure, shortened: as §2
SR = assay: Growth inhibition of human SR cells at 10 uM incubated for 48 hrs by sulforhodamine B assay relative to control; conditions: read-out: GI; procedure, shortened: as §2
OVCAR-4 = assay: Growth inhibition of human OVCAR4 cells at 10 uM incubated for 48 hrs by sulforhodamine B assay relative to control; conditions: OVCAR-4, 48 h, read-out: GI; procedure, shortened: as §1
HOP-92 = assay: Growth inhibition of human HOP92 cells at 10 uM incubated for 48 hrs by sulforhodamine B assay relative to control; conditions: HOP-92, 48 h, read-out: GI; procedure, shortened: as §1
MOLT-4 = assay: Growth inhibition of human MOLT4 cells at 10 uM incubated for 48 hrs by sulforhodamine B assay relative to control; conditions: MOLT-4, 48 h, read-out: GI; procedure, shortened: as §1
SK-MEL-2 = assay: Growth inhibition of human SK-MEL-2 cells at 10 uM incubated for 48 hrs by sulforhodamine B assay relative to control; conditions: SK-MEL-2, 48 h, read-out: GI; procedure, shortened: as §2
IGROV-1 = assay: Growth inhibition of human IGROV1 cells at 10 uM incubated for 48 hrs by sulforhodamine B assay relative to control; conditions: IGROV-1, 48 h, read-out: GI; procedure, shortened: as §1
RPMI-8226 = assay: Growth inhibition of human RPMI8226 cells at 10 uM incubated for 48 hrs by sulforhodamine B assay relative to control; conditions: RPMI-8226, 48 h, read-out: GI; procedure, shortened: as §1
K562 = assay: Growth inhibition of human K562 cells at 10 uM incubated for 48 hrs by sulforhodamine B assay relative to control; conditions: K562, 48 h, read-out: GI; procedure, shortened: as §1
CAKI-1 = assay: Growth inhibition of human Caki1 cells at 10 uM incubated for 48 hrs by sulforhodamine B assay relative to control; conditions: CAKI-1, 48 h, read-out: GI; procedure, shortened: as §1

SMILES	inhibition of growth at 10 µM (Malme-3M) [%]	inhibition of growth at 10 µM (SW-620) [%]	inhibition of growth at 10 µM (NCI-H322M) [%]	inhibition of growth at 10 µM (SF-539) [%]	inhibition of growth at 10 µM (MDA-MB-468) [%]	inhibition of growth at 10 µM (NCI/ADR-RES) [%]	inhibition of growth at 10 µM (UACC-257) [%]	inhibition of growth at 10 µM (M14) [%]	inhibition of growth at 10 µM (SF-268) [%]	inhibition of growth at 10 µM (A498) [%]	inhibition of growth at 10 µM (SF-295) [%]	inhibition of growth at 10 µM (HCT-116) [%]	inhibition of growth at 10 µM (PC-3) [%]	inhibition of growth at 10 µM (MDA-MB-231) [%]	inhibition of growth at 10 µM (NCI-H226) [%]	inhibition of growth at 10 µM (ACHN) [%]	inhibition of growth at 10 µM (SNB-75) [%]	inhibition of growth at 10 µM (SN12C) [%]	inhibition of growth at 10 µM (EKVX) [%]	inhibition of growth at 10 µM (NCI-H460) [%]	also measured
CCOC(=O)C1=C(C)NC(SCc2nnc(-c3ccc(Cl)cc3)o2)=NC1c1ccc(Cl)cc1Cl (configuration not stated)	27.2	33.8	21.1	13.6	11.6	45.4	31.9	34.8	26.7	22.3	52.8	71.2	54.9	58.3	21	42.3	15.9	34.6	22.8	40.8	inhibition of growth at 10 µM (OVCAR-5): 11%; inhibition of growth at 10 µM (UO-31): 62.8%; inhibition of growth at 10 µM (SR): 62.1%; inhibition of growth at 10 µM (OVCAR-4): 47.3%; inhibition of growth at 10 µM (HOP-92): 73.6%; inhibition of growth at 10 µM (MOLT-4): 88.8%; inhibition of growth at 10 µM (SK-MEL-2): 40%; inhibition of growth at 10 µM (IGROV-1): 56.1%
CCOC(=O)C1=C(C)NC(SCc2nnc(-c3ccc(Cl)cc3)o2)=NC1c1ccc(Br)cc1 (configuration not stated)	16.9	< 10	13.6	11.3	41.8	32.5	27	26	13.3	26.8	26.4	51.4	51.2	40.2	21.1	30.3	32.3	< 10	28.7	19.6	inhibition of growth at 10 µM (RPMI-8226): 61.6%; inhibition of growth at 10 µM (K562): 39.3%; inhibition of growth at 10 µM (CAKI-1): 32.8%; inhibition of growth at 10 µM (OVCAR-5): < 10%; inhibition of growth at 10 µM (UO-31): 47.6%; inhibition of growth at 10 µM (SR): 61.2%; inhibition of growth at 10 µM (OVCAR-4): 30.4%; inhibition of growth at 10 µM (HOP-92): 42.2%; inhibition of growth at 10 µM (MOLT-4): 91.7%; inhibition of growth at 10 µM (SK-MEL-2): < 10%; inhibition of growth at 10 µM (IGROV-1): 34.5%
CCOC(=O)C1=C(C)NC(SCc2nnc(-c3ccc(C)cc3)o2)=NC1c1ccc(F)cc1 (configuration not stated)	< 10	< 10	10.3	< 10	18.1	< 10	< 10	< 10	< 10	< 10	12.1	18.6	26.8	14.7	10.1	19	13.8	19.9	< 10	< 10	inhibition of growth at 10 µM (RPMI-8226): 27.2%; inhibition of growth at 10 µM (K562): 14.7%; inhibition of growth at 10 µM (CAKI-1): 24.7%; inhibition of growth at 10 µM (OVCAR-5): < 10%; inhibition of growth at 10 µM (UO-31): < 10%; inhibition of growth at 10 µM (SR): 26.5%; inhibition of growth at 10 µM (OVCAR-4): < 10%; inhibition of growth at 10 µM (HOP-92): 37%; inhibition of growth at 10 µM (MOLT-4): 21.6%; inhibition of growth at 10 µM (SK-MEL-2): < 10%; inhibition of growth at 10 µM (IGROV-1): 13.9%
CC(=O)C1=C(C)NC(SCc2nnc(-c3ccc(C)cc3)o2)=NC1c1ccc(F)cc1 (configuration not stated)	< 10	< 10	< 10	< 10	< 10	< 10	< 10	< 10	< 10	< 10	< 10	< 10	14.7	< 10	10.4	< 10	< 10	< 10	< 10	< 10	inhibition of growth at 10 µM (RPMI-8226): 16.3%; inhibition of growth at 10 µM (K562): < 10%; inhibition of growth at 10 µM (CAKI-1): 12%; inhibition of growth at 10 µM (OVCAR-5): 10.4%; inhibition of growth at 10 µM (UO-31): 16.4%; inhibition of growth at 10 µM (SR): 19.1%; inhibition of growth at 10 µM (OVCAR-4): < 10%; inhibition of growth at 10 µM (HOP-92): < 10%; inhibition of growth at 10 µM (MOLT-4): < 10%; inhibition of growth at 10 µM (SK-MEL-2): < 10%; inhibition of growth at 10 µM (IGROV-1): 11%
CCOC(=O)C1=C(C)NC(SCc2nnc(-c3ccc(Cl)cc3)o2)=NC1c1ccccc1 (configuration not stated)	< 10	< 10	< 10	< 10	14.7	< 10	25.9	19.5	< 10	< 10	23.4	36.8	42.2	< 10	11.4	< 10	< 10	14.8	14.8	< 10	inhibition of growth at 10 µM (RPMI-8226): 27.3%; inhibition of growth at 10 µM (K562): 25.2%; inhibition of growth at 10 µM (CAKI-1): 22.3%; inhibition of growth at 10 µM (OVCAR-5): < 10%; inhibition of growth at 10 µM (UO-31): 19.4%; inhibition of growth at 10 µM (SR): 24.9%; inhibition of growth at 10 µM (OVCAR-4): < 10%; inhibition of growth at 10 µM (HOP-92): 40.1%; inhibition of growth at 10 µM (MOLT-4): 31.3%; inhibition of growth at 10 µM (SK-MEL-2): 34.5%; inhibition of growth at 10 µM (IGROV-1): < 10%
